This passage reports folding enthalpy and Tm results from the array DNA melting data of Ke et al. (doi:10.1101/2024.01.08.574731).

Series [1] can be described thus: folding enthalpy; higher = less favourable; fluorescence melt of hairpins on a sequencing array, two-state fit. Particulars: sodium 0.088 M. The essentials:
(§1)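 On a sequenced MiSeq flow cell, library hairpins with annealed Cy3 and quencher oligos were imaged for Cy3 fluorescence in 2.5 °C steps up to 60 °C, in 50 mM Na-HEPES pH 8.0, 25 mM NaCl. Normalisation used pre-quench Cy3 and control constructs. Bootstrapped two-state fits gave melting temperature and folding enthalpy, combined by inverse variance across four replicates and with fitted temperatures raised by 9.35 °C to match UV melts.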

Series [2] in a line: melting temperature; fluorescence melt of hairpins on a sequencing array, two-state fit, raised by 9.35 °C to match UV melts. The settings on record: sodium 0.088 M. The essentials:
as §1

On to GTCCCCGAAAGGGACGAC ((((((....)))..))), for which the folding enthalpy in series [1] is -18 kcal/mol. The Tm in series [2] is 69.3 °C.

Consider GTGCGGACGAAAGTCCAC (((..(((....)))))), for which, in series [1], the folding enthalpy was -12 kcal/mol. In addition, the Tm in series [2] came to 60.9 °C.

Turning to GGTTGCGGAAACGTAGCC ((.(.((....)).).)), the folding enthalpy in series [1] was -27.3 kcal/mol. For the same sequence, in series [2], the Tm amounted to 40.2 °C.

As for GATCTCCCCGAGATC ((((((...)))))), in series [1], the folding enthalpy was -36.9 kcal/mol. For the same sequence, in series [2], the Tm turned out to be 55.3 °C.

As to GGATCCGAAAGGACCTCC ((((((....)))..))), the folding enthalpy in series [1] is -15.5 kcal/mol. Further, the Tm in series [2] was 47.2 °C.

For the sequence GCTCCCGGAAACGGGAAC (.(((((....))))).), the folding enthalpy in series [1] was -15 kcal/mol. Further, the Tm in series [2] was determined as 43 °C.

With GATAACGAAAGTTAGATC ((((((....)))..))), the folding enthalpy in series [1] was -16.8 kcal/mol. For the same sequence, in series [2], the Tm was found to be 35.3 °C.

With GGTGATCCGAAAGGAACC (((..(((....)))))), the folding enthalpy in series [1] was -18.7 kcal/mol. Moreover, the Tm in series [2] was determined as 33.2 °C.

As to CGGCCGGAAACGGATCCG ((((((....)))..))), the folding enthalpy in series [1] is -22 kcal/mol. Also, the Tm in series [2] stood at 39.8 °C.

Regarding GAACCACGAAAGTGCTTC (((.(((....))).))), the folding enthalpy in series [1] was -17.1 kcal/mol. For the same sequence, the Tm in series [2] came out at 32.3 °C.

For the sequence GCCAGGAAACTGGC (((((....))))), in series [1], the folding enthalpy is -38.2 kcal/mol. In addition, the Tm in series [2] was 63.2 °C.

For the sequence GCCCATGGAAACATGGAC (.(((((....))))).), the folding enthalpy in series [1] was -15.1 kcal/mol. Moreover, in series [2], the Tm was 46.7 °C.

Consider GCTCCACGAAAGTGAGC (((.(((....)))))), for which the folding enthalpy in series [1] is -26.2 kcal/mol. For the same sequence, in series [2], the Tm was 54 °C.

Turning to GCCATCGAAAGATACGGC ((((((....)))..))), the folding enthalpy in series [1] was -26.4 kcal/mol. The Tm in series [2] came to 41.5 °C.

For the sequence GCGCTCGAAAGAGCCCGC ((((((....)))..))), the folding enthalpy in series [1] is -11.8 kcal/mol. In addition, the Tm in series [2] is 43.4 °C.

As to GCGAATATTCGC ((((....)))), in series [1], the folding enthalpy is -33.5 kcal/mol. In addition, the Tm in series [2] came out at 50.7 °C.

As to GGCCAAGGAAACTCAGCC (((..((....))..))), in series [1], the folding enthalpy was -11.7 kcal/mol. For the same sequence, in series [2], the Tm stood at 30.2 °C.

As to CGTGTCCGGAAACGGACG (((..(((....)))))), the folding enthalpy in series [1] was -7.66 kcal/mol. The Tm in series [2] came to 48.1 °C.

With GGGTAGAAATACCC (((((....))))), the folding enthalpy in series [1] was -23.1 kcal/mol. Also, the Tm in series [2] was found to be 47.9 °C.

In the case of GACTGGGGAAACCTGGTC (((..((....))..))), the folding enthalpy in series [1] was -34.9 kcal/mol. The Tm in series [2] was 38.9 °C.

Turning to GGTTCAGGAAACTGGATC (.(.(((....))).).), the folding enthalpy in series [1] is -10.2 kcal/mol. In series [2], the Tm was found to be 30 °C.

Take GATCGTTATAACGATC ((((((....)))))): the folding enthalpy in series [1] is -40.1 kcal/mol. Besides, the Tm in series [2] amounted to 56.7 °C.

For the sequence GCGATGATTCGC ((((....)))), in series [1], the folding enthalpy is -23.3 kcal/mol. Also, the Tm in series [2] was found to be 50.9 °C.

On to GTTACGGGAAACCGTAAC (((((((....))))))), for which the folding enthalpy in series [1] is -46 kcal/mol. The Tm in series [2] was determined as 60.5 °C.

Turning to CGTCTCGGAAACGATACG (((.(((....))).))), in series [1], the folding enthalpy was -38 kcal/mol. Further, the Tm in series [2] turned out to be 42.9 °C.

For the sequence GGTAACGAAAGTTGCACC ((((((....)))..))), the folding enthalpy in series [1] is -14.1 kcal/mol. Further, the Tm in series [2] was 35.1 °C.

As for GCGTCGGACGC ((((...)))), the folding enthalpy in series [1] was -24.1 kcal/mol. In addition, the Tm in series [2] is 51.7 °C.

For the sequence GCGGTACACCGC ((((....)))), the folding enthalpy in series [1] is -40.4 kcal/mol. For the same sequence, in series [2], the Tm amounted to 59.1 °C.

On to GGACTGACGAAAGTCTCC (((..(((....)))))), for which the folding enthalpy in series [1] is -9.45 kcal/mol. In series [2], the Tm was 28.6 °C.

Regarding GGTAATCCGAAAGGAACC (((..(((....)))))), in series [1], the folding enthalpy is -19.7 kcal/mol. Also, in series [2], the Tm worked out at 26 °C.

On to GTGTGCGAAAGCAGCCAC ((((((....)))..))), for which the folding enthalpy in series [1] is -13.4 kcal/mol. The Tm in series [2] worked out at 36.1 °C.

As for GCGTAGCGAAAGCTCCGC (((.(((....))).))), the folding enthalpy in series [1] was -40 kcal/mol. The Tm in series [2] was determined as 49.7 °C.

Regarding GATCGCGAAAGCGCGATC ((((((....)))..))), the folding enthalpy in series [1] is -30.8 kcal/mol. In addition, the Tm in series [2] was found to be 64.1 °C.

Regarding GCACGTGGAAACGCGTGC (((((.(....).))))), the folding enthalpy in series [1] was -45.1 kcal/mol. Also, the Tm in series [2] was found to be 64.6 °C.

Turning to GCGCAGCGAAAGCCGAGC ((.(.((....)).).)), the folding enthalpy in series [1] was -9.37 kcal/mol. In series [2], the Tm was found to be 46.7 °C.

GCTTCTGGAAACAGGAGC (((.(((....))).))): the folding enthalpy in series [1] is -37.5 kcal/mol. The Tm in series [2] came out at 50.5 °C.

As to GATCAATCATTGATC ((((((...)))))), in series [1], the folding enthalpy was -27.1 kcal/mol. Also, in series [2], the Tm worked out at 42 °C.

With GCCTATGGAAACACAGGC ((((.((....)).)))), the folding enthalpy in series [1] was -31.7 kcal/mol. Besides, the Tm in series [2] is 40 °C.

On to GCTTCGCGAAAGCAACGC ((.(.((....)).).)), for which, in series [1], the folding enthalpy is -10 kcal/mol. Besides, in series [2], the Tm was 29.2 °C.

On to GATAAGCGAAAGCTGATC (((.(((....))).))), for which the folding enthalpy in series [1] is -26.3 kcal/mol. Besides, the Tm in series [2] came out at 47.5 °C.

As for GGCAAATCGAAAGATGCC (((..(((....)))))), the folding enthalpy in series [1] is -29.8 kcal/mol. The Tm in series [2] came out at 47.6 °C.

Turning to GTCGGCGAAAGCCTTGAC ((((((....)))..))), the folding enthalpy in series [1] was -13 kcal/mol. Also, the Tm in series [2] was 40.5 °C.

On to GTTAGAGCGAAAGCTAAC (((..(((....)))))), for which the folding enthalpy in series [1] was -14.6 kcal/mol. Besides, in series [2], the Tm was found to be 33.1 °C.

For the sequence GCTCCCGAAAGGGTTAGC ((((((....)))..))), the folding enthalpy in series [1] is -16.2 kcal/mol. In addition, the Tm in series [2] was found to be 43.3 °C.

On to AGTAGCTGAAAAGTTACT ((((.((....)).)))), for which the folding enthalpy in series [1] is -20.2 kcal/mol. In series [2], the Tm is 36 °C.

Turning to CATACGAAAGTATG (((((....))))), the folding enthalpy in series [1] is -25.1 kcal/mol. Further, the Tm in series [2] was 50.4 °C.

As to GTACAAGGAAACTTGCAC ((.((((....)))).)), the folding enthalpy in series [1] is -25.4 kcal/mol. Further, in series [2], the Tm was determined as 34.1 °C.

GCACCCGGAAACGGGCGC ((.((((....)))).)): the folding enthalpy in series [1] is -38 kcal/mol. In addition, in series [2], the Tm was found to be 61.5 °C.

Regarding GATCTTCGAGAAGATC ((((((....)))))), the folding enthalpy in series [1] was -42 kcal/mol. Also, in series [2], the Tm came to 50.8 °C.

GGTGGCGAAAGCCGGACC ((((((....)))..))): the folding enthalpy in series [1] is -12.1 kcal/mol. In addition, the Tm in series [2] stood at 46.8 °C.

As to GTATATCGAAAGATCTAC (((.(((....))).))), the folding enthalpy in series [1] is -19.5 kcal/mol. Moreover, the Tm in series [2] is 31.8 °C.

Take GGCAACGAAAGTTGGGCC ((((((....)))..))): in series [1], the folding enthalpy was -16.9 kcal/mol. Further, the Tm in series [2] stood at 44.6 °C.

Turning to GGAGCTGGAAACGGCTTC (.(((.(....).))).), the folding enthalpy in series [1] is -25.9 kcal/mol. For the same sequence, the Tm in series [2] was 41.5 °C.

As to GATAGACGAAAGTCCATC (((.(((....))).))), in series [1], the folding enthalpy was -13.3 kcal/mol. For the same sequence, the Tm in series [2] is 35.1 °C.

With GATCATGGGCATGATC ((((((....)))))), the folding enthalpy in series [1] is -38 kcal/mol. Besides, the Tm in series [2] was 49.6 °C.
